From ChEMBL document CHEMBL1122210, “(2-Chloroethyl)nitrosourea congeners of amino acid amides” (J Med Chem, 1982)

Tests used:
[1] = Tested in vitro for Half- life period of the compound; format: ADME
[2] = test system: L1210; assay: Tested for Mean survival days against mouse leukemia L1210 cells; format: functional
How it was run: (§1)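 Male BDF1 hybrid mice inoculated ip with 10⁶ L1210 lymphoid leukemia cells; compounds dissolved in distilled water, given ip once daily for 3 days starting 24 h after implantation (day 1). %ILS = 100(T/C−1) versus untreated tumor-bearing controls, counting 60-day survivors; 60-day survivors tallied per treated group.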

[3] = test system: L1210; assay: Tested for Maximal effective dose against mouse leukemia L1210 cells; format: functional
How it was run: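 Male BDF1 hybrid mice inoculated ip with 10⁶ L1210 lymphoid leukemia cells; compounds in distilled water given ip once daily for 3 days starting 24 h after implantation (day 1). Percent ILS = 100(T/C-1) versus untreated tumor-bearing controls, counting 60-day survivors. Maximal effective dose recorded.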

[4] = test system: L1210; assay: Tested for Percent increase in life span against mouse leukemia L1210 cells; format: functional; how it was run: as §1
[5] = test system: L1210; assay: Tested for ratio of maximal effective dose/the dose which gives 30% ILS against mouse leukemia L1210 cells; format: cell-based
How it was run: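 In the L1210 model (male BDF1 mice, 10⁶ cells ip, ip dosing in distilled water once daily on days 1–3), therapeutic index is the maximal effective dose divided by the dose giving 30% ILS. ILS = 100(T/C-1), 60-day survivors included.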

[6] = test system: L1210; assay: Tested for Number of 60 days survivors per 5 treated mice against mouse leukemia L1210 cells; format: functional; how it was run: as §1
[7] = Tested for the toxicity after ip administration in SLC-BDF1 male mice; format: organism-based; details: SLC-BDF1, mouse, in vivo
How it was run: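 SLC-BDF1 male mice, 5 weeks old, six per group, single intraperitoneal injection; deaths observed for 21 days; LD50 with 95% fiducial limits by the Litchfield-Wilcoxon method.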

[8] = Tested for the toxicity after iv administration in SLC-BDF1 male mice; format: organism-based; details: SLC-BDF1, mouse, in vivo
How it was run: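 SLC-BDF1 male mice, 5 weeks old, six per group, single intravenous injection; deaths observed for 21 days; LD50 with 95% fiducial limits by the Litchfield-Wilcoxon method.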

Q: With `CSCCC(NC(=O)N(CCCl)N=O)C(N)=O` (centres undefined) as the molecule, how does the half-life [1] read?
A: 38.1 min

Q: What about the Mean survival days [2] of the same molecule?
A: 27.2

Q: And the maximal effective dose [3]?
A: 16 mg/kg/day

Q: And the ILS [4]?
A: 277.8%

Q: And the Therapeutic index [5]?
A: 5.9

Q: And the Survivors [6]?
A: 0

Q: For `NC(=O)CC(NC(=O)N(CCCl)N=O)C(N)=O` (centres undefined), which half-life [1] is on record?
A: 32.1 min

Q: And the Mean survival days [2]?
A: >42.8

Q: And the maximal effective dose [3]?
A: 8 mg/kg/day

Q: And the ILS [4]?
A: >494.4%

Q: What about the Therapeutic index [5] of the same molecule?
A: 15.7

Q: And the Survivors [6]?
A: 2

Q: What does the source list for `NC(=O)CCCNC(=O)N(CCCl)N=O`?
A: half-life [1]: 72.5 min; Mean survival days [2]: >60; maximal effective dose [3]: 16 mg/kg/day; ILS [4]: >733.3%; Therapeutic index [5]: 7.3; Survivors [6]: 5

Q: Which results are given for `CC(C)CC(NC(=O)N(CCCl)N=O)C(N)=O` (centres undefined)?
A: half-life [1]: 48.3 min; Mean survival days [2]: >60; maximal effective dose [3]: 24 mg/kg/day; ILS [4]: >757.1%; Therapeutic index [5]: 11.4; Survivors [6]: 5

Q: For `NC(=O)C1CCCN1C(=O)N(CCCl)N=O` (centres undefined), which half-life [1] is on record?
A: 295 min

Q: And the Mean survival days [2]?
A: >25.2

Q: And the maximal effective dose [3]?
A: 64 mg/kg/day

Q: And the ILS [4]?
A: >250%

Q: What about the Therapeutic index [5] of the same molecule?
A: 5.6

Q: And the Survivors [6]?
A: 1

Q: And the LD50 [7]?
A: 220 mg/kg

Q: What about the LD50 [8] of the same molecule?
A: 195 mg/kg

Q: With `NC(=O)C(Cc1ccc(O)cc1)NC(=O)N(CCCl)N=O` (centres undefined) as the molecule, how does the Mean survival days [2] read?
A: >35.4

Q: And the maximal effective dose [3]?
A: 16 mg/kg/day

Q: And the ILS [4]?
A: >342.5%

Q: And the Therapeutic index [5]?
A: 10

Q: And the Survivors [6]?
A: 2

Q: Which half-life [1] does the source give for `CC(C)C(NC(=O)N(CCCl)N=O)C(N)=O` (centres undefined) here?
A: 44.5 min

Q: What about the Mean survival days [2] of the same molecule?
A: >60

Q: And the maximal effective dose [3]?
A: 8 mg/kg/day

Q: What about the ILS [4] of the same molecule?
A: >757.1%

Q: And the Therapeutic index [5]?
A: 15.7

Q: What about the Survivors [6] of the same molecule?
A: 5

Q: Which half-life [1] does the source give for `NC(=O)CNC(=O)N(CCCl)N=O` here?
A: 44 min

Q: What about the Mean survival days [2] of the same molecule?
A: >60

Q: What about the maximal effective dose [3] of the same molecule?
A: 16 mg/kg/day

Q: What about the ILS [4] of the same molecule?
A: >679.2%

Q: And the Therapeutic index [5]?
A: 36.4

Q: And the Survivors [6]?
A: 5

Q: And the LD50 [7]?
A: 21.2 mg/kg

Q: What about the LD50 [8] of the same molecule?
A: 22.4 mg/kg

Q: Which results are given for `CC(O)C(NC(=O)N(CCCl)N=O)C(N)=O` (centres undefined)?
A: half-life [1]: 23.3 min; Mean survival days [2]: >60; maximal effective dose [3]: 8 mg/kg/day; ILS [4]: >757.1%; Therapeutic index [5]: 40; Survivors [6]: 5

Q: For `NC(=O)C(Cc1ccccc1)NC(=O)N(CCCl)N=O` (centres undefined), which half-life [1] is on record?
A: 49.9 min

Q: And the Mean survival days [2]?
A: >38.2

Q: What about the maximal effective dose [3] of the same molecule?
A: 32 mg/kg/day

Q: What about the ILS [4] of the same molecule?
A: >445.7%

Q: What about the Therapeutic index [5] of the same molecule?
A: 3.8

Q: What about the Survivors [6] of the same molecule?
A: 1

Q: For `CC(NC(=O)N(CCCl)N=O)C(N)=O` (centres undefined), which half-life [1] is on record?
A: 37 min

Q: And the Mean survival days [2]?
A: >60

Q: What about the maximal effective dose [3] of the same molecule?
A: 8 mg/kg/day

Q: What about the ILS [4] of the same molecule?
A: >710.8%

Q: And the Therapeutic index [5]?
A: 14.3

Q: And the Survivors [6]?
A: 5

Q: For `CN(CC(N)=O)C(=O)N(CCCl)N=O` [SARCNU], which half-life [1] is on record?
A: 330 min

Q: What about the Mean survival days [2] of the same molecule?
A: >60

Q: What about the maximal effective dose [3] of the same molecule?
A: 225 mg/kg/day

Q: What about the ILS [4] of the same molecule?
A: >710%

Q: And the Therapeutic index [5]?
A: 15.5

Q: What about the Survivors [6] of the same molecule?
A: 5

Q: What about the LD50 [7] of the same molecule?
A: 392 mg/kg

Q: And the LD50 [8]?
A: 427 mg/kg

Q: Which half-life [1] does the source give for `NC(=O)CCNC(=O)N(CCCl)N=O` here?
A: 61 min

Q: And the Mean survival days [2]?
A: >60

Q: What about the maximal effective dose [3] of the same molecule?
A: 16 mg/kg/day

Q: What about the ILS [4] of the same molecule?
A: >733.3%

Q: What about the Therapeutic index [5] of the same molecule?
A: 15.2

Q: And the Survivors [6]?
A: 5

Q: Which half-life [1] does the source give for `NC(=O)C(CO)NC(=O)N(CCCl)N=O` (centres undefined) here?
A: 19.8 min

Q: And the Mean survival days [2]?
A: >60

Q: And the maximal effective dose [3]?
A: 8 mg/kg/day

Q: What about the ILS [4] of the same molecule?
A: >757.1%

Q: What about the Therapeutic index [5] of the same molecule?
A: 40

Q: And the Survivors [6]?
A: 5
